# Screening data from PubChem.
# RAM network inh: inhibitors of the yeast RAM network, primary screen, dse1pr::URA3 reporter, 5-FOA selection | S. cerevisiae dse1pr::URA3 reporter, 5-FOA growth OD615, 2 d; analog-sensitive cbk1-as2 kinase mutant strain | inhibition, % at 50 µM | hit rate 1.8% among 190,000;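 active means inhibition above a set limit, 3 SD over mean compound inhibition, cut at about 8.4% in these data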;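 further: 0% = DMSO-only wells with no growth and 100% = 10 µM 1-NA-PP1 full growth; inhibition rescues growth on 5-FOA so higher OD means more RAM inhibition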
# Dynein transport: inhibitors of GR-EGFP nuclear translocation, primary screen, dynein cargo transport inhibitor project, imaging, high-content, 3617.4 mouse cells; hit rate 0.47% among 220,000; AID 1381, 2008; z-score, hits read low; test concentration mostly 20 µM; stimulated with dexamethasone, 1 µM; hits give low values;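 active means plate z-score of nuclear minus cytoplasmic receptor signal below a set negative limit, without overly bright fluorescence or cell loss, cut at about -3.5 in these data, passing the limit was not always enough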;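 further: z-score of nuclear minus cytoplasmic ring GR-EGFP intensity difference per well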
#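 medium = tetracycline-free induction medium containing charcoal-stripped FBS | probe or stimulus = dexamethasone, 1.0 µM final | timing = 48 h induction, then 1 h compound, then 30 min agonist, 37 °C | detection = automated 10x imaging of fixed Hoechst-stained cells | read-out basis = nuclear versus cytoplasmic GR-EGFP signal, averaged per well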
# p-CIP stab down: p/CIP-EGFP fusion destabilizers, primary screen, fluorescence, F442A cells | Q05BA5 | 16 h | decrease of EGFP signal, % at 10 µM | hit rate 0.01% among 290,000 | AID 1984, 2009;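 active means EGFP signal decrease of at least 30% at 10 µM or well 3 SD below plate mean, unless failing retest; inactive means the rest, including hits failing retest or dose response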
# NCF1 inh: p47phox/p22phox peptide binding inhibitors, primary screen, biochemical, uHTS, NADPH oxidase regulatory subunit | Neutrophil cytosol factor 1 (Homo sapiens), P14598 | fluorescence polarization, 2 h | inhibition, % at 24.7 µM | hit rate 0.53% among 220,000 | AID 1274, 2008;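 active means inhibition above about 30%, limit read from the data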;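 further: 0% = p47phox with labelled peptide and 100% = labelled peptide alone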
# RAM 5-FOA: 5-FOA growth of efflux-deficient control yeast, dose response, counter-screen for RAM network inhibitor project, S. cerevisiae, OD615; S. cerevisiae efflux-deficient reporter strain, 5-FOA growth OD615, 2 days; AID 1305, 2008; max inhibition, %; 1,200 tested, under 10 active; shares compounds with RAM network inh; call rule not given here;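 further: plate controls were vehicle for no effect and reference inhibitor for full effect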
# The depositor's hits bear a star; nt = no result given. This is a sample that favours compounds with a hit; in the whole collection about 1.9% have one here.
SMILES,RAM network inh,Dynein transport,p-CIP stab down,NCF1 inh,others
CCOCCSc1nc2c(c(-c3cccs3)c1C#N)CC/C2=C/c1cccs1,12.0*,-0.701,-5.9,-60.2,RAM 5-FOA=2.8
CCOP(=O)(OCC)C(Nc1cccc(C(F)(F)F)c1)c1ccc(Br)cc1 (configuration not stated),12.3*,-0.246,1.4,-19.0,RAM 5-FOA=0.6
CCCCCn1c(=O)c(C(=O)Nc2cnccn2)c(O)c2ccccc21,11.8*,-0.645,-24.5,-10.4,RAM 5-FOA=1.8
COc1ccccc1CCNCc1ccc(OC)c(OC)c1OC,1.6,-0.135,1.1,1.1,
CN1C(=O)/C(=C/C=C/c2ccco2)C(=O)NC1=S,nt,-0.757,-8.8,-214.1,
CN1CCN(c2ccc(S(C)(=O)=O)cc2[N+](=O)[O-])CC1,3.4,0.267,4.6,-0.2,
COCCCn1c(-c2ccc(OC)cc2)cc(C(=O)NC2CCCCCCC2)c1C,10.7*,-0.317,9.0,-4.5,
CCOC(=O)C(O)(c1ccc(N=c2ccccn2C)cc1)C(F)(F)F (configuration not stated),nt,0.143,-6.7,-1.8,
FC(F)(F)c1ccccc1N1CC1c1ccncc1 (configuration not stated),nt,nt,-12.5,nt,
Cc1cc(OCC(=O)Nc2c(C)n(C)n(-c3ccccc3)c2=O)c2c3c(c(=O)oc2c1)CCC3,nt,nt,-8.7,nt,
CC1C(C)N1CC(O)Cn1ccnc1[N+](=O)[O-] (configuration not stated),nt,-0.367,-15.8,-1.6,
CCc1ccc(NC2=NCCCS2)cc1,nt,nt,8.4,nt,
Cc1ccc(N2C(=O)NC(=O)/C(=C/c3ccc(-c4ccc(C(=O)O)c(Cl)c4)o3)C2=O)cc1,10.8*,0.607,-13.5,-20.1,
Cc1cc(=O)oc2c(C)c(OCC(=O)N3CCC(C(=O)O)(c4ccccc4)CC3)ccc12,nt,nt,9.9,nt,
CC(C)(C)N1C(=O)NC(=O)/C(=C\c2ccc3c(c2)CCN3CCCCl)C1=O,nt,0.215,-15.7,25.6,
Cc1cc(/C=C2\C(=O)NC(=O)N(c3cccc(F)c3)C2=O)c(C)n1-c1ccc(C(=O)O)c(Cl)c1,nt,nt,-14.8,nt,
CN(C)c1ccc(/C=C/C=C2/C(=O)NC(=O)N(c3ccccc3)C2=O)cc1,25.8*,-0.267,-33.2,-67.7,RAM 5-FOA=12.3
O=[N+]([O-])/C=C/c1c(OCc2ccccc2)ccc2ccccc12,12.9*,-0.616,-0.8,-14.0,RAM 5-FOA=4.7
Cc1cc([N+](=O)[O-])c(Cl)cc1NC(=O)C(C)C,1.2,0.987,5.0,7.2,
Cc1ccc(/C=C/C2=NN(Cc3ccc(Cl)c(Cl)c3)C(=O)CC2)cc1,12.0*,0.401,-11.6,2.8,RAM 5-FOA=3.5
CCOC(=O)c1c(-c2ccc(OC)cc2)oc2ccc(OC(=O)N(C)C)cc12,14.5*,-0.788,7.2,-20.4,RAM 5-FOA=1.2
N#CCCn1cc(C(=O)Nc2ccccc2Cl)c(-c2ccc(F)cc2)n1,nt,nt,-9.1,nt,
O=C(Oc1c(Cl)cc(Cl)c2ccccc12)N1CCCCC1,10.3*,-0.12,-3.7,-4.1,
C[C@]12CCC3[C@@H](CCC4=CC(=O)CC[C@@]43C=O)C1CCC2=O (some centres not stated),nt,nt,3.6,nt,
Cc1ccccc1NC1(C#N)CCCCC1,-0.1,1.12,3.0,-1.1,
SMILES,RAM network inh,Dynein transport,p-CIP stab down,NCF1 inh,others
CC(C)[C@H](CN(N=O)[C@@H](Cc1ccccc1)CN(C)N=O)N(CCc1ccccc1)N=O,13.2*,-0.216,-11.7,-8.3,RAM 5-FOA=4.0
COc1ccc(-c2nn(CCC#N)cc2C(=O)NCc2ccccc2)cc1OC,nt,nt,-9.2,nt,
Cc1c(C=C2C(=O)NC(=O)NC2=O)c(=O)n(-c2ccccc2)n1C,0.9,0.736,-0.9,3.0,
CC1CCc2c(sc3nc(CSc4n[nH]c(N)n4)[nH]c(=O)c23)C1 (configuration not stated),11.7*,0.263,7.9,-13.7,RAM 5-FOA=2.8
COC(=O)c1cn(C(=O)c2cccc3ccccc23)c2ccccc12,nt,0.0338,-1.4,-28.1,
CN1C2c3ccccc3C3C4c5ccccc5C(C31)C(C2[N+](=O)[O-])N4C (configuration not stated),nt,-0.115,-0.5,91.8*,
